Laboratory results as given in ChEMBL document CHEMBL4024779, “Novel Terminal Bipheny-Based Diapophytoene Desaturases (CrtN) Inhibitors as Anti-MRSA/VISR/LRSA Agents with Reduced hERG Activity” (J Med Chem, 2018).
Numbering of substitutions follows the chain as printed. Converted amounts (≈) assume the structure as drawn. The source made the active and inactive calls. No cut-off for these calls is given here.

How the values were obtained:
[1] = tested on: Staphylococcus aureus; assay: Antibacterial activity against Staphylococcus aureus Newman after 24 hrs by broth dilution method; format: functional
[2] = target: 4,4'-diapophytoene synthase (Staphylococcus aureus, UniProt A9JQL9); assay: Inhibition of CrtM in Staphylococcus aureus assessed as reduction in staphyloxanthin levels after 72 hrs by spectrophotometric method
Chain of 4,4'-diapophytoene synthase (A9JQL9 whole entry): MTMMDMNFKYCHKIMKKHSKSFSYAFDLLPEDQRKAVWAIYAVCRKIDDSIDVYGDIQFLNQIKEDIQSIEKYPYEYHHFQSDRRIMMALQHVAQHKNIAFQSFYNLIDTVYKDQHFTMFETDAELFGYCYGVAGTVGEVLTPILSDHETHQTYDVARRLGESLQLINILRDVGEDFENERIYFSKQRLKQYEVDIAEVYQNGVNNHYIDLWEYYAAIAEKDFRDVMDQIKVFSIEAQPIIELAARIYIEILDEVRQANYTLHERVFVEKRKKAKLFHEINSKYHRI

[3] = target: T1, 4,4'-diapophytoene desaturase (4,4'-diaponeurosporene-forming) (Staphylococcus aureus (strain Newman), UniProt O07855); assay: Inhibition of Staphylococcus aureus Newman 6His-tagged CrtN expressed in Escherichia coli BL21 (DE3)/pET28a::CrtN assessed as reduction in staphyloxanthin levels using diapophytoene as substrate after overnight incubation by spectrophotometric analysis; design: species or system Staphylococcus aureus subsp. aureus str. Newman
T1 sequence (O07855 whole entry): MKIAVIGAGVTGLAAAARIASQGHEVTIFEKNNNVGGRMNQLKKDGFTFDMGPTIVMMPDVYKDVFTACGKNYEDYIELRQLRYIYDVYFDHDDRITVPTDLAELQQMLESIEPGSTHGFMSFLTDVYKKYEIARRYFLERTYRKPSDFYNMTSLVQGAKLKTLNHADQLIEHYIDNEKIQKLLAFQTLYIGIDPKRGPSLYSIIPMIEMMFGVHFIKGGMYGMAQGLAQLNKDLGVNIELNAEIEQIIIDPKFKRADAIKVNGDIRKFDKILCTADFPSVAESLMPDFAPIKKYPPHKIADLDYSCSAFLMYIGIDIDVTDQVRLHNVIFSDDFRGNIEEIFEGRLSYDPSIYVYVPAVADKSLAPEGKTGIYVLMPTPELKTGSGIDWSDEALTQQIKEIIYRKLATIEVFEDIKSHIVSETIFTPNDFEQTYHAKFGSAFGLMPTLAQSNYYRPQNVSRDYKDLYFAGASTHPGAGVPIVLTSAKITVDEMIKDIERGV

[4] = tested on: Trichophyton mentagrophytes; assay: In vitro antifungal activity against Trichophyton mentagrophytes after 7 days by serial dilution method; format: functional; conditions: 168 h
[5] = target: Voltage-gated inwardly rectifying potassium channel KCNH2 (Homo sapiens, UniProt Q12809); assay: Inhibition of human ERG expressed in CHO cells at -80 mV holding potential after 3 mins by QPatch test; format: cell-based
Chain of Voltage-gated inwardly rectifying potassium channel KCNH2 (Q12809 whole entry): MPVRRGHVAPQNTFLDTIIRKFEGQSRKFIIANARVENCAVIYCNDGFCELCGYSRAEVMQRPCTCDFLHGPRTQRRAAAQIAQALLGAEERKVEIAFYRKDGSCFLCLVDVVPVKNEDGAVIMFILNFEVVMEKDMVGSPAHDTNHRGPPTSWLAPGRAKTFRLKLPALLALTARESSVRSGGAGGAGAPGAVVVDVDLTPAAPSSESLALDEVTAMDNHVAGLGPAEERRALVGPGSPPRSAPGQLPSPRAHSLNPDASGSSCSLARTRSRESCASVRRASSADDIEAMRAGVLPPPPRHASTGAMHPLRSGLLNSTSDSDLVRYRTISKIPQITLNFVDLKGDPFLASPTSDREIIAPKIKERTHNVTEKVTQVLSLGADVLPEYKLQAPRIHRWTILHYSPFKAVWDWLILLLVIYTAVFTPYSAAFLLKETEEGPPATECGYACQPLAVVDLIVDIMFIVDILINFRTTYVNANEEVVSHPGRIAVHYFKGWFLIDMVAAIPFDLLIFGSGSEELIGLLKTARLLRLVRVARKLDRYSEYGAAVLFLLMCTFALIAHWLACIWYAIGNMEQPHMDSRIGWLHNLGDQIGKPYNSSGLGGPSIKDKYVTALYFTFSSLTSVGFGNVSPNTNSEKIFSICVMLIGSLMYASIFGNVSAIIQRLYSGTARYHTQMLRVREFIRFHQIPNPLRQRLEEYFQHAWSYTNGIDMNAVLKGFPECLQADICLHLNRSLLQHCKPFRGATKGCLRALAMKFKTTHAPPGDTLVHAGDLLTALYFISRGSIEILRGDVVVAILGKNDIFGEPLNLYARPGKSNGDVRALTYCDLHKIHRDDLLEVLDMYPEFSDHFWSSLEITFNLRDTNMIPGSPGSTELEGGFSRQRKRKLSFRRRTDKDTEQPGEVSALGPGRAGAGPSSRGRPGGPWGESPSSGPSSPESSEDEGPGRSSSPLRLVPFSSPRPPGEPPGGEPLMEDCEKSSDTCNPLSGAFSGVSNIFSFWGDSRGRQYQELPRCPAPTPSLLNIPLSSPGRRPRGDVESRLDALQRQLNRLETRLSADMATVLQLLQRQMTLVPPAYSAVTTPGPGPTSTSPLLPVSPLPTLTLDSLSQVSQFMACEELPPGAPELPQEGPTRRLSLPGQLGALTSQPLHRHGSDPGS

[6] = tested on: Trichophyton verrucosum; assay: In vitro antifungal activity against Trichophyton verrucosum after 7 days by serial dilution method; format: functional; conditions: 168 h
[7] = target: T2, 4,4'-diapophytoene desaturase (4,4'-diaponeurosporene-forming) (Staphylococcus aureus (strain Mu50 / ATCC 700699), UniProt Q99R76); assay: Inhibition of CrtN in methicillin-resistant Staphylococcus aureus Mu50 assessed as reduction in staphyloxanthin levels after 48 hrs by spectrophotometric method-based pigment inhibition assay; design: species or system Staphylococcus aureus subsp. aureus Mu50
T2 sequence (Q99R76 whole entry): T1 sequence (O07855 whole entry)

[8] = target: T3, 4,4'-diapophytoene desaturase (4,4'-diaponeurosporene-forming) (Staphylococcus aureus (strain USA300), UniProt Q2FDU6); assay: Inhibition of CrtN in methicillin-resistant Staphylococcus aureus LAC USA300 assessed as reduction in staphyloxanthin levels after 48 hrs by spectrophotometric method-based pigment inhibition assay
T3 sequence (Q2FDU6 whole entry): T1 sequence (O07855 whole entry)

[9] = Aqueous solubility of compound after 24 hrs by HPLC method; format: physicochemical
[10] = target: T4, 4,4'-diapophytoene desaturase (4,4'-diaponeurosporene-forming) (Staphylococcus aureus (strain MW2), UniProt Q8NUQ6); assay: Inhibition of CrtN in methicillin-resistant Staphylococcus aureus USA400 MW2 assessed as reduction in staphyloxanthin levels after 48 hrs by spectrophotometric method-based pigment inhibition assay; design: species or system Staphylococcus aureus subsp. aureus MW2
T4 sequence (Q8NUQ6 whole entry): T1 sequence (O07855 whole entry) with R500Q

[11] = tested on: Nannizzia gypsea; assay: In vitro antifungal activity against Microsporum gypseum after 7 days by serial dilution method; format: functional; conditions: 168 h
[12] = tested on: Trichophyton rubrum; assay: In vitro antifungal activity against Trichophyton rubrum after 7 days by serial dilution method; format: functional; conditions: 168 h
[13] = Inhibition of CrtN in methicillin-resistant Staphylococcus aureus NRS271 assessed as reduction in staphyloxanthin levels after 48 hrs by spectrophotometric method-based pigment inhibition assay
[14] = tested on: Staphylococcus aureus; assay: In vivo anti-virulence activity against methicillin-resistant Staphylococcus aureus LRSA56 infected in BALB/c mouse model assessed as reduction in bacterial load in kidney at 0.4 mg bid for 3.5 days administered intraperitoneally 6 hrs post infection by serial dilution method relative to control; format: functional, organism-based
How it was run: (§1)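 Mice were infected by retro-orbital injection with LRSA56 (5.0 × 10^7 CFU) or LRSA202 (7.0 × 10^7 CFU). Compound was given intraperitoneally 6 h after infection. […] Log10 CFU was counted in kidneys and hearts, with groups compared by two-tailed Mann-Whitney test.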

[15] = tested on: Staphylococcus aureus; assay: In vivo anti-virulence activity against Staphylococcus aureus Mu50 infected in BALB/c mouse model assessed as reduction in bacterial load in kidney at 0.4 mg bid for 4.5 days administered […] 6 hrs post infection by serial dilution method relative to control; format: functional, organism-based
[16] = tested on: Staphylococcus aureus; assay: In vivo anti-virulence activity against methicillin-resistant Staphylococcus aureus LRSA202 infected in BALB/c mouse model assessed as reduction in bacterial load in heart at 0.4 mg bid for 3.5 days administered intraperitoneally 6 hrs post infection by serial dilution method relative to control; format: functional, organism-based; how it was run: as §1
[17] = tested on: Staphylococcus aureus; assay: In vivo anti-virulence activity against methicillin-resistant Staphylococcus aureus LRSA202 infected in BALB/c mouse model assessed as reduction in bacterial load in kidney at 0.4 mg bid for 3.5 days administered intraperitoneally 6 hrs post infection by serial dilution method relative to control; format: functional, organism-based; how it was run: as §1
[18] = tested on: Staphylococcus aureus; assay: In vivo anti-virulence activity against methicillin-resistant Staphylococcus aureus LRSA56 infected in BALB/c mouse model assessed as reduction in bacterial load in heart at 0.4 mg bid for 3.5 days administered intraperitoneally 6 hrs post infection by serial dilution method relative to control; format: functional, organism-based; how it was run: as §1
[19] = tested on: Staphylococcus aureus; assay: In vivo anti-virulence activity against methicillin-resistant Staphylococcus aureus Mu50 infected in BALB/c mouse model assessed as reduction in bacterial load in heart at 0.4 mg bid for 4.5 days administered intraperitoneally 6 hrs post infection by serial dilution method; format: functional, organism-based
[20] = target: T5, 4,4'-diapophytoene desaturase (4,4'-diaponeurosporene-forming) (Staphylococcus aureus (strain MW2)) (UniProt Q8NUQ6); assay: Inhibition of CrtN in methicillin-resistant Staphylococcus aureus USA400 MW2 assessed as increase in H2O2-induced bacterial death by measuring survival rate preincubated for 24 hrs followed by H2O2 addition measured after 30 mins by serial dilution method (reference value: 28.7%); conditions: Staphylococcus aureus subsp. aureus MW2
T5 sequence (whole entry): T1 sequence (O07855 whole entry) with R500Q
How it was run: (§2)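 Bacteria pretreated with 1 µM inhibitor or mock; N-acetylcysteine-treated cells served as control. Cells then exposed to 1.5% H2O2, and percent survival determined.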

[21] = target: T6, 4,4'-diapophytoene desaturase (4,4'-diaponeurosporene-forming) (Staphylococcus aureus (strain USA300)) (UniProt Q2FDU6); assay: Inhibition of CrtN in methicillin-resistant Staphylococcus aureus LAC USA300 assessed as increase in H2O2-induced bacterial death by measuring survival rate preincubated for 24 hrs followed by H2O2 addition measured after 30 mins by serial dilution method (reference value: 29.0%); how it was run: as §2
T6 sequence (whole entry): T1 sequence (O07855 whole entry)

[22] = target: T7, 4,4'-diapophytoene desaturase (4,4'-diaponeurosporene-forming) (Staphylococcus aureus (strain Mu50 / ATCC 700699)) (UniProt Q99R76); assay: Inhibition of CrtN in methicillin-resistant Staphylococcus aureus Mu50 assessed as increase in H2O2-induced bacterial death by measuring survival rate at preincubated for 24 hrs followed by H2O2 addition measured after 30 mins by serial dilution method (reference value: 29.0%); conditions: Staphylococcus aureus subsp. aureus Mu50; how it was run: as §2
T7 sequence (whole entry): T1 sequence (O07855 whole entry)

[23] = tested on: Staphylococcus aureus; assay: Chemo-sensitization activity in non-pigmented Staphylococcus aureus Newman assessed as increase in H2O2-induced bacterial death by measuring survival rate pre-incubated for 24 hrs followed by H2O2 addition measured after 30 mins by serial dilution method (reference value: 33.3%); format: functional
How it was run: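 S. aureus Newman was pre-incubated with 1 µM compound, with N-acetylcysteine as antioxidant control, or mock-treated. Cells were then exposed to 1.5% H2O2. Percent bacterial survival was compared with the mock-treated culture.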

[24] = Half life in human liver microsomes at 2 uM after 60 mins in presence of NADPH by LC-MS/MS method; format: ADME, microsome; conditions: liver microsomes
[25] = tested on: Liver; assay: In-vitro intrinsic clearance in human liver microsomes at 2 uM after 60 mins in presence of NADPH by LC-MS/MS method; format: ADME, microsome; conditions: 1 h
[26] = tested on: Staphylococcus aureus; assay: In vivo anti-virulence activity against methicillin-resistant Staphylococcus aureus LRSA202 infected in BALB/c mouse model assessed as reduction in bacterial load in kidney at 0.1 mg bid for 3.5 days administered intraperitoneally 6 hrs post infection by serial dilution method relative to control; format: functional, organism-based; how it was run: as §1
[27] = tested on: Staphylococcus aureus; assay: In vivo anti-virulence activity against methicillin-resistant Staphylococcus aureus NRS271 infected in BALB/c mouse model assessed as reduction in bacterial load in heart at 0.4 mg bid for 4.5 days administered intraperitoneally 6 hrs post infection by serial dilution method; format: functional, organism-based
[28] = tested on: Staphylococcus aureus; assay: In vivo anti-virulence activity against Staphylococcus aureus NRS271 infected in BALB/c mouse model assessed as reduction in bacterial load in kidney at 0.4 mg bid for 4.5 days administered orally 6 hrs post infection by serial dilution method relative to control; format: functional, organism-based
[29] = tested on: Staphylococcus aureus; assay: In vivo anti-virulence activity against methicillin-resistant Staphylococcus aureus LRSA202 infected in BALB/c mouse model assessed as reduction in bacterial load in heart at 0.1 mg bid for 3.5 days administered intraperitoneally 6 hrs post infection by serial dilution method relative to control; format: functional, organism-based; how it was run: as §1

SMILES: CC[C@H]1OC(=O)[C@H](C)[C@@H](O[C@H]2C[C@@](C)(OC)[C@@H](O)[C@H](C)O2)[C@H](C)[C@@H](O[C@@H]2O[C@H](C)C[C@H](N(C)C)[C@H]2O)[C@](C)(O)C[C@@H](C)C(=O)[C@H](C)[C@@H](O)[C@]1(C)O [ERYTHROMYCIN]
- MIC ([1]; Staphylococcus aureus, Newman, 24 h, read-out: MIC): 0.125 µg/mL (≈ 0.17 µM)

SMILES: O=P(O)(O)C(CCCc1cccc(Oc2ccccc2)c1)S(=O)(=O)O (centres undefined)
- IC50 [2]: 110 nM

SMILES: CN(C/C=C/c1ccc(C(F)(F)F)cc1)Cc1cccc2ccoc12.Cl
- IC50 [3]: 300 nM
- MIC80 [4]: > 64 µg/mL
- IC50 [5]: 3.7 µM
- MIC80 [6]: > 64 µg/mL
- IC50 [7]: 0.4 nM
- IC50 [8]: 5.5 nM
- solubility at 24 h [9]: 10000 µg/mL
- IC50 [10]: 3.4 nM
- MIC80 [11]: 32 µg/mL
- MIC80 [12]: 16 µg/mL
- IC50 [13]: 6.7 nM

SMILES: CN[C@H](CC(C)C)C(=O)N[C@H]1C(=O)N[C@@H](CC(N)=O)C(=O)N[C@H]2C(=O)N[C@H]3C(=O)N[C@H](C(=O)N[C@H](C(=O)O)c4cc(O)cc(O)c4-c4cc3ccc4O)[C@H](O)c3ccc(c(Cl)c3)Oc3cc2cc(c3O[C@@H]2O[C@H](CO)[C@@H](O)[C@H](O)[C@H]2O[C@H]2C[C@](C)(N)[C@H](O)[C@H](C)O2)Oc2ccc(cc2Cl)[C@H]1O
- Activity [14]: Active
- Activity [15]: Active
- Activity [16]: Active
- Activity [17]: Active
- Activity [18]: Active
- Activity [19]: Active

SMILES: CC(=O)N[C@@H](CS)C(=O)O [ACETYLCYSTEINE]
- Survival [20]: 54.3%
- Survival [21]: 52%
- Survival [22]: 53%
- Survival [23]: 51.3%

SMILES: Cc1ncc2n1-c1ccc(Cl)cc1C(c1ccccc1F)=NC2 [MIDAZOLAM]
- half-life at 2 µM [24]: 4.2 min
- CLH [25]: 0.33 mL/min/mg

SMILES: OO [HYDROGEN PEROXIDE]
- MIC [1]: 0.15%

SMILES: CC(=O)NC[C@H]1CN(c2ccc(N3CCOCC3)c(F)c2)C(=O)O1
- Activity [26]: Active
- Activity [15]: Active
- Activity [16]: Active
- Activity [17]: Active
- Activity [27]: Active
- Activity [28]: Active
- Activity [29]: Active
- Activity [19]: Active
